Measured values: ChEMBL document CHEMBL3396959, “Structural requirements for TLR7-selective signaling by 9-(4-piperidinylalkyl)-8-oxoadenine derivatives” (Bioorg Med Chem Lett, 2015)
pEC50: −log10 of the molar value. Calls of active or inactive are those of the source. No cut-off for these calls is given here.

Legend:
PBMC [1] = experiment: Reduction in IFNalpha production in primary human PBMC at >10 uM after 24 hrs by ELISA method; format: functional, cell-based
HEK293 = experiment: Toxicity against human TLR8 expressing HEK293 cells after 24 hrs by live/dead fixable aqua staining method; format: cell-based; settings: hek293, 24 h
Summary of the method: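 HEK293-hTLR8 reporter cells were stimulated with compound for 24 h. Cells were then incubated with Live/Dead fixable Aqua dye for 30 min, washed extensively, and read for viability by flow cytometry.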

[2] = Induction of IL6 expression in human HLA-DR(+), CD11c(+) and CD123(-) expressing mDC after 24 hrs by intracellular cytokine staining method; format: functional; set-up: concentration or dose not given beside the values
Summary of the method: (§1)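 PBMCs were stimulated with aqueous compound for 24 h, with GolgiPlug (10 ng/ml) present for the final 6 h. Cells were washed and surface-stained for lineage markers (mDC HLA-DR+ CD11c+ CD123−; pDC HLA-DR+ CD11c− CD123+). They were then permeabilized with Perm/Fix buffer and stained with fluorochrome-conjugated anti-cytokine antibodies for flow cytometry.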

Toll-like receptor 7 = molecular target: T1, Toll-like receptor 7 (Homo sapiens, UniProt Q9NYK1); experiment: Activation of human TLR7 expressed in HEK293 cells after 24 hrs by NFkappaB-mediated SEAP reporter gene assay; format: cell-based; settings: for pEC50: read-out: EC50
T1 sequence (Q9NYK1 whole entry): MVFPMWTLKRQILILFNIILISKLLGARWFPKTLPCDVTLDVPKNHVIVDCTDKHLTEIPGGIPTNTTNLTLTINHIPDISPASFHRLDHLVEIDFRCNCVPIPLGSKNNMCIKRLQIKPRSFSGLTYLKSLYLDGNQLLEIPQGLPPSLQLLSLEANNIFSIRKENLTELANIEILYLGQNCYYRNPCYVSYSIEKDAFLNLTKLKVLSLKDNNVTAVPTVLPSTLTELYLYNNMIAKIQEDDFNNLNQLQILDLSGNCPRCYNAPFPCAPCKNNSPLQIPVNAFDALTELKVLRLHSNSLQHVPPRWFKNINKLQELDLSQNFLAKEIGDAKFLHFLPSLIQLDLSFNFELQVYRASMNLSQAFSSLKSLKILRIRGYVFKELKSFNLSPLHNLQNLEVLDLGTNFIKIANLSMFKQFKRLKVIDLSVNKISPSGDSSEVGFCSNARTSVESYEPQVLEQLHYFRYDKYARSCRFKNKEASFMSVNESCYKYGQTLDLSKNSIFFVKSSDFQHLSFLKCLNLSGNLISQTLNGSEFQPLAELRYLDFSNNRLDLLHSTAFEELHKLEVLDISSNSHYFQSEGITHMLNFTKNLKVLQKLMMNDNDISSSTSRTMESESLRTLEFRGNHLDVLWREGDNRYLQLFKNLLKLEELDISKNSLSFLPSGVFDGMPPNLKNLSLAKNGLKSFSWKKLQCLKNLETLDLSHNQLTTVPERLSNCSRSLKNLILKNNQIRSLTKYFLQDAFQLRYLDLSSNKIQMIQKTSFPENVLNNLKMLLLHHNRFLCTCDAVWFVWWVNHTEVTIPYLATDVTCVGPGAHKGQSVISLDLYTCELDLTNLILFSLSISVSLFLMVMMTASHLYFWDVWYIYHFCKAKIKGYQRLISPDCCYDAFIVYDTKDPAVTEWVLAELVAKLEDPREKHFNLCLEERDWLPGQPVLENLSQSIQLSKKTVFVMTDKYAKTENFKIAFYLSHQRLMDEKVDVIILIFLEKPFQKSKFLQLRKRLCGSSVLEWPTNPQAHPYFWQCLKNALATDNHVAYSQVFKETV
Summary of the method: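 HEK293 cells stably transfected with hTLR7 or hTLR8 plus an NF-kB-driven SEAP reporter were kept in DMEM/10% FBS with selection antibiotics. Aqueous compound formulations were added for 24 h, and supernatant SEAP was read colorimetrically. Points were run in triplicate and averaged. Activity was scaled to the maximum of a reference agonist set at 100%. EC50 was taken from dose-response curves with 95% CI.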

PBMC [3] = experiment: Induction of TNFalpha production in primary human PBMC after 24 hrs by ELISA method; format: functional, cell-based
Summary of the method: (§2)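 Ficoll-isolated healthy-donor PBMCs at 0.5 × 10^6 cells/well in RPMI-1640/10% FBS were stimulated 24 h with aqueous compound. Supernatant TNFa was assayed with a […]. Data are from three donors in triplicate, with SEM shown.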

PBMC [4] = experiment: Induction of IFNgamma production in primary human PBMC after 24 hrs by ELISA method; format: functional, cell-based
PBMC [5] = experiment: Induction of IFNalpha production in primary human PBMC at 0.001 to 10 uM after 24 hrs by ELISA method; format: functional, cell-based
Summary of the method: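 Fresh healthy-donor PBMCs were isolated by Ficoll and plated at 0.5 × 10^6 cells/well in RPMI-1640/10% FBS with antibiotics. Aqueous compound formulations were added for 24 h across 0.0001–10 µM. Supernatant IFNa was measured by ELISA. Data are from three donors, each run in triplicate, with SEM shown.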

PBMC [6] = experiment: Induction of TNFalpha production in primary human PBMC at 0.001 to 10 uM after 24 hrs by ELISA method; format: functional, cell-based; summary of the method: as §2
Toll-like receptor 8 = molecular target: T2, Toll-like receptor 8 (Homo sapiens, UniProt Q9NR97); experiment: Activation of human TLR8 expressed in HEK293 cells after 24 hrs by NFkappaB-mediated SEAP reporter gene assay; format: cell-based; settings: for pEC50: read-out: EC50
T2 sequence (Q9NR97 whole entry): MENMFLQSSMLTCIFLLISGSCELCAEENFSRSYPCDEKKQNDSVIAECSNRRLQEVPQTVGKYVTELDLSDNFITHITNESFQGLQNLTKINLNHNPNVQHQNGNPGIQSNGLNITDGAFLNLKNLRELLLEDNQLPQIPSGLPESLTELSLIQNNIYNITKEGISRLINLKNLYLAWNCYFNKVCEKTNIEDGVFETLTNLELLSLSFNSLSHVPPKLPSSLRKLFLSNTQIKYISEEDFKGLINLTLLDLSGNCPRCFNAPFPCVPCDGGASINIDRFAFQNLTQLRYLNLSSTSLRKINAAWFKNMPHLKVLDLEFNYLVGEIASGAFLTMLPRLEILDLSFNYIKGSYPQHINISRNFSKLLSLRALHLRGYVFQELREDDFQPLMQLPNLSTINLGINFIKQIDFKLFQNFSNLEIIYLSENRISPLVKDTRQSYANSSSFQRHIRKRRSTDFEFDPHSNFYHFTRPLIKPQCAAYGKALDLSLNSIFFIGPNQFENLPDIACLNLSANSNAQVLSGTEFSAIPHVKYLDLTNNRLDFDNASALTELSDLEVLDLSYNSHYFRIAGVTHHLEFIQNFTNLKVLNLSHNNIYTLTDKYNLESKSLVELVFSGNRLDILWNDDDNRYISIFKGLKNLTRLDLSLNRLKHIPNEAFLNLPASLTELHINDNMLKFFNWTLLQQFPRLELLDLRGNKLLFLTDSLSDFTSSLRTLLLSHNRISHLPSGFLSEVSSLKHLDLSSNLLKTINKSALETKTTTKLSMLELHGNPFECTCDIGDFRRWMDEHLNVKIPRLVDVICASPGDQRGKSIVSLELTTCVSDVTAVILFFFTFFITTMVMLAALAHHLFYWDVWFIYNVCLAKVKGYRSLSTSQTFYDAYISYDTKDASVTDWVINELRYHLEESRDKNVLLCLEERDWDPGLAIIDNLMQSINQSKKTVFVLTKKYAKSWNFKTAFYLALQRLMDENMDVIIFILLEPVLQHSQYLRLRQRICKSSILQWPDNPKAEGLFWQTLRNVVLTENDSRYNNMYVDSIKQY
Summary of the method: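 HEK293 cells stably transfected with hTLR7 or hTLR8 plus an NF-kB-driven SEAP reporter were kept in DMEM/10% FBS with selection antibiotics. Aqueous compound formulations were added for 24 h, and supernatant SEAP was read colorimetrically. Points were run in triplicate and averaged.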

Homo sapiens [7] = organism: Homo sapiens; experiment: Induction of INFalpha production in human HLA-DR(+), CD11c(+) and CD123(-) expressing mDC after 24 hrs by […]; format: functional
Homo sapiens [8] = organism: Homo sapiens; experiment: Induction of INFalpha production in human HLA-DR(+), CD11c(-) and CD123(+) expressing pDC after 24 hrs by […]; format: functional
Homo sapiens [9] = organism: Homo sapiens; experiment: Induction of INFalpha production in human HLA-DR(+), CD11c(+) and CD123(-) expressing mDC after 24 hrs by intracellular cytokine staining method; format: functional, cell-based; summary of the method: as §1
Homo sapiens [10] = organism: Homo sapiens; experiment: Induction of apoptosis in human HLA-DR(+), CD11c(-) and CD123(+) expressing pDC at 1 nM after 24 hrs by Annexin-V staining method; format: functional
Summary of the method: (§3)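 PBMCs were stimulated for 24 h with compound at doses of 0.01 nM, 1 nM, 100 nM and 10 µM. Cells were phenotyped into mDC (HLA-DR+ CD11c+ CD123−) and pDC (HLA-DR+ CD11c− CD123+) and stained with Annexin-V to read apoptosis by flow cytometry.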

Homo sapiens [11] = organism: Homo sapiens; experiment: Induction of TNFalpha production in human HLA-DR(+), CD11c(-) and CD123(+) expressing pDC after 24 hrs by intracellular cytokine staining method; format: functional, cell-based; summary of the method: as §1
Homo sapiens [12] = organism: Homo sapiens; experiment: Induction of TNFalpha production in human HLA-DR(+), CD11c(+) and CD123(-) expressing mDC after 24 hrs by intracellular cytokine staining method; format: functional, cell-based; summary of the method: as §1
Homo sapiens [13] = organism: Homo sapiens; experiment: Induction of TNFalpha production in human HLA-DR(+), CD11c(-) and CD123(+) expressing pDC after 24 hrs by […]; format: functional
Homo sapiens [14] = organism: Homo sapiens; experiment: Induction of apoptosis in human HLA-DR(+), CD11c(+) and CD123(-) expressing mDC at 1 nM after 24 hrs by Annexin-V staining method; format: functional; summary of the method: as §3
Homo sapiens [15] = organism: Homo sapiens; experiment: Induction of TNFalpha production in human HLA-DR(+), CD11c(+) and CD123(-) expressing mDC after 24 hrs by intracellular cytokine staining
Homo sapiens [16] = organism: Homo sapiens; experiment: Induction of INFalpha production in human HLA-DR(+), CD11c(-) and CD123(+) expressing pDC after 24 hrs by intracellular cytokine staining method; format: functional, cell-based; summary of the method: as §1
Homo sapiens [17] = organism: Homo sapiens; experiment: Induction of apoptosis in human HLA-DR(+), CD11c(+) and CD123(-) expressing mDC at 10 uM after 24 hrs by Annexin-V staining method; format: functional; summary of the method: as §3
Homo sapiens [18] = organism: Homo sapiens; experiment: Induction of apoptosis in human HLA-DR(+), CD11c(-) and CD123(+) expressing pDC at 10 uM after 24 hrs by Annexin-V staining method; format: functional; summary of the method: as §3

Structure (SMILES)	inhibition (PBMC [1])	Activity (HEK293)	Activity [2] [%]	pEC50 (Toll-like receptor 7)	Activity (PBMC [3])	Activity (PBMC [4])	Activity (PBMC [5])	Activity (PBMC [6])	pEC50 (Toll-like receptor 8)	also measured
CCCCOc1nc(N)c2[nH]c(=O)n(CCCC3CCNCC3)c2n1.Cl	Dose-dependent effect	Non-toxic	8.27	6.21	Active	Active	Active	Dose-dependent effect	3.59	
CCCCOc1nc(N)c2[nH]c(=O)n(C3CCNCC3)c2n1.Cl					inactive	inactive	inactive			EC50 (Toll-like receptor 7; hek293): Not Active; EC50 (Toll-like receptor 8; hek293): Not Active
CCCCOc1nc(N)c2[nH]c(=O)n(CCC3CCNCC3)c2n1.Cl	Dose-dependent effect	Non-toxic	4.91	6.82	Active	Active	Active	Dose-dependent effect	3.64	
CCCCOc1nc(N)c2[nH]c(=O)n(CCCCCC3CCNCC3)c2n1.Cl	Dose-dependent effect	Toxic	31.5	7.00	Active	Active	Active	Dose-dependent effect		Activity (Homo sapiens [7]): Dose-dependent effect; Activity (Homo sapiens [8]): Dose-dependent effect; Activity (Homo sapiens [9]): Dose-dependent effect; Activity (Homo sapiens [10]): Active; Activity (Homo sapiens [11]): Dose-dependent effect; Activity (Homo sapiens [12]): Dose-dependent effect; Activity (Homo sapiens [13]): Dose-dependent effect; Activity (Homo sapiens [14]): inactive; Activity (Homo sapiens [15]): Dose-dependent effect; Activity (Homo sapiens [16]): Dose-dependent effect
CCCCOc1nc(N)c2[nH]c(=O)n(CCCCC3CCNCC3)c2n1.Cl	Dose-dependent effect	Toxic	22.3	6.82	Active	Active	Active	Dose-dependent effect	3.88	
CCCCOc1nc(N)c2[nH]c(=O)n(CC3CCNCC3)c2n1.Cl	Dose-dependent effect	Non-toxic	2.95	5.40	inactive	inactive	Active			Activity (Homo sapiens [7]): Dose-dependent effect; Activity (Homo sapiens [8]): Dose-dependent effect; Activity (Homo sapiens [9]): Dose-dependent effect; Activity (Homo sapiens [17]): Active; Activity (Homo sapiens [11]): Dose-dependent effect; Activity (Homo sapiens [12]): Dose-dependent effect; Activity (Homo sapiens [13]): Dose-dependent effect; Activity (Homo sapiens [15]): Dose-dependent effect; Activity (Homo sapiens [16]): Dose-dependent effect; Activity (Homo sapiens [18]): Active
CCCCOc1nc(N)c2[nH]c(=O)n(CCCCCCC3CCNCC3)c2n1.Cl	Dose-dependent effect		28.5	6.64	Active	Active	Active	Dose-dependent effect	4.54	
